In ChEMBL document CHEMBL1921795, “Discovery, synthesis, and structure-activity relationship development of a series of N-4-(2,5-dioxopyrrolidin-1-yl)phenylpicolinamides (VU0400195, ML182): characterization of a novel positive allosteric modulator of the metabotropic glutamate receptor 4 (mGlu(4)) with oral efficacy in an …” (J Med Chem, 2011):

Legend:
[1] = target: T1, Metabotropic glutamate receptor 4 (Homo sapiens, UniProt Q14833); assay: Positive allosteric modulator activity at human mGlu4 receptor expressed in CHO cells expressing Gqi5 by calcium mobilization assay
[2] = target: T1, Metabotropic glutamate receptor 4; assay: Positive allosteric modulation of human mGlu4 receptor expressed in CHO cells coexpressing Gqi5 assessed as potentiation of glutamate-induced calcium mobilization relative to (-)-PHCCC; type: functional, cell-based
Procedure, shortened: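 CHO cells stably expressing human mGlu4 with chimeric Gqi5, plated overnight, loaded 45 min at 37 °C with 1 µM Fluo-4 AM. Compound (10-point, 1:3 dilutions) was added about 2.5 min before an EC20 glutamate, then EC80 glutamate 2 min later. Ca2+ fluorescence read at 470/540 nm. Four-parameter logistic fit.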

[3] = target: Metabotropic glutamate receptor 4 (Rattus norvegicus, UniProt P31423); assay: Positive allosteric modulator activity at rat mGlu4 receptor by thallium flux assay
[4] = target: Metabotropic glutamate receptor 4 (Rattus norvegicus) (UniProt P31423); assay: Positive allosteric modulator activity at rat mGlu4 receptor by thallium flux assay at 30 uM relative to glutamate
[5] = target: Metabotropic glutamate receptor 4 (Rattus norvegicus) (UniProt P31423); assay: Positive allosteric modulation of rat mGlu4 receptor assessed as potentiation of glutamate-induced thallium flux relative to (-)-PHCCC; parameters: concentration or dose not given beside the values
Cytochrome P450 2D6 = Cytochrome P450 2D6 (Homo sapiens, UniProt P10635); assay: Inhibition of CYP2D6 in human liver microsomes using […] as substrate; type: ADME, Microsome
Procedure, shortened: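 Pooled human liver microsomes (0.1 mg/mL) with probe cocktail (phenacetin 10 µM, diclofenac 5 µM, dextromethorphan 5 µM, midazolam 2 µM) in 0.1 M phosphate pH 7.4; compound 100 nM–30 µM in duplicate, 15 min preincubation at 37 °C, then 1 mM NADPH for 8 min. LC/MS/MS of metabolite formation; IC50 derived.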

Cytochrome P450 3A4 = Cytochrome P450 3A4 (Homo sapiens, UniProt P08684); assay: Inhibition of CYP3A4 in human liver microsomes using […] as substrate; type: ADME, Microsome
[6] = Intrinsic clearance in human hepatic microsomes; type: ADME, Microsome; details: human liver microsomes
[7] = Intrinsic clearance in rat hepatic microsomes at 1 uM by LC/MS/MS analysis; type: ADME, Microsome; details: rat liver microsomes
Plasma [8] = assay: Fraction unbound in human plasma; type: ADME, cell-free
Plasma [9] = assay: Fraction unbound in rat plasma by equilibrium dialysis; type: ADME, cell-free
Procedure, shortened: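 Rat plasma spiked with compound, equilibrium dialysis against 25 mM phosphate buffer pH 7.4 for 4 h at 37 °C with shaking; both chambers matrix-matched, acetonitrile-extracted and quantified by LC/MS/MS; triplicate.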

Brain = assay: Fraction unbound in rat brain homogenate by equilibrium dialysis; type: ADME, tissue-based
Cytochrome P450 1A2 = target: T2, Cytochrome P450 1A2 (Homo sapiens, UniProt P05177); assay: Inhibition of CYP1A2 in human liver microsomes using phenacetin as substrate
T2 sequence (P05177 whole entry): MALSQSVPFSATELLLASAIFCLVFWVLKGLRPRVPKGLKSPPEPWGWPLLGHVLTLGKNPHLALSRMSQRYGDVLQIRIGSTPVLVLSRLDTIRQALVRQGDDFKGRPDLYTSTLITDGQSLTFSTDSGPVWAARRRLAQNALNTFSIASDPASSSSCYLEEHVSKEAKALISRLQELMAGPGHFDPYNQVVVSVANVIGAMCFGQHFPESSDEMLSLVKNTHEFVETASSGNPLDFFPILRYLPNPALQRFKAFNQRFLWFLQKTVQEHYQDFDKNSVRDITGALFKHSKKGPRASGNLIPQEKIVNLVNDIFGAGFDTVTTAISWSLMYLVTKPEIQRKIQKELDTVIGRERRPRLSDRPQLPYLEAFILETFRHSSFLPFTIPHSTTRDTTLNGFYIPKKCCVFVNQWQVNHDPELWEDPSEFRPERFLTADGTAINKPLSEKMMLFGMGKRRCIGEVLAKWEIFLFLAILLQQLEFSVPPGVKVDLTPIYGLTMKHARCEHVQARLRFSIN

Cytochrome P450 2C9 = Cytochrome P450 2C9 (Homo sapiens, UniProt P11712); assay: Inhibition of CYP2C9 in human liver microsomes using diclofenac as substrate
Rattus norvegicus [10] = assay: Half life in Sprague-Dawley rat at 1 mg/kg, iv by LC/MS analysis; type: ADME, organism-based; parameters: dose 1 mg/kg, route intravenous; details: in vivo
Procedure, shortened: (§1)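 Male Sprague-Dawley rats (n=2, 250-300 g), carotid and jugular cannulated; 1 mg/kg iv via jugular catheter in 20% DMSO/80% saline. Arterial blood from pre-dose to 24 h, EDTA plasma analysed by LC/MS/MS; noncompartmental analysis of individual profiles.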

Rattus norvegicus [11] = assay: Volume of distribution at steady state in Sprague-Dawley rat at 1 mg/kg, iv by LC/MS analysis; type: ADME, organism-based; parameters: dose 1 mg/kg, route intravenous; details: in vivo; procedure, shortened: as §1
Rattus norvegicus [12] = assay: AUC (0 to 24 hrs) in Sprague-Dawley rat at 1 mg/kg, iv by LC/MS analysis; type: ADME, organism-based, Plasma; parameters: time < 24 hr, dose 1 mg/kg, route intravenous; details: in vivo
Procedure, shortened: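 Male Sprague-Dawley rats (n=2, 250-300 g) with carotid artery and jugular vein catheters, acclimated about one week, fed ad libitum. Dose given through the jugular catheter in 20% DMSO/80% saline at 1 mL/kg. Carotid blood drawn pre-dose and at 2, 7, 15, 30 min and 1, 2, 4, 7, 24 h into chilled EDTA tubes. Plasma measured by LC/MS/MS; parameters from noncompartmental analysis of individual profiles.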

Rattus norvegicus [13] = assay: AUC (0 to 24 hrs) in Sprague-Dawley rat at 10 mg/kg, po by LC/MS analysis; type: ADME, organism-based, Plasma; parameters: time < 24 hr, dose 10 mg/kg, route oral; details: in vivo
Rattus norvegicus [14] = assay: Cmax in Sprague-Dawley rat at 10 mg/kg, po by LC/MS analysis; type: ADME, organism-based; parameters: dose 10 mg/kg, route oral; details: in vivo
Rattus norvegicus [15] = assay: Oral bioavailability in Sprague-Dawley rat at 10 mg/kg by LC/MS analysis; type: ADME, organism-based; details: in vivo

Metabotropic glutamate receptor 4 (Rattus norvegicus, UniProt P31423), sequence (P31423 whole entry): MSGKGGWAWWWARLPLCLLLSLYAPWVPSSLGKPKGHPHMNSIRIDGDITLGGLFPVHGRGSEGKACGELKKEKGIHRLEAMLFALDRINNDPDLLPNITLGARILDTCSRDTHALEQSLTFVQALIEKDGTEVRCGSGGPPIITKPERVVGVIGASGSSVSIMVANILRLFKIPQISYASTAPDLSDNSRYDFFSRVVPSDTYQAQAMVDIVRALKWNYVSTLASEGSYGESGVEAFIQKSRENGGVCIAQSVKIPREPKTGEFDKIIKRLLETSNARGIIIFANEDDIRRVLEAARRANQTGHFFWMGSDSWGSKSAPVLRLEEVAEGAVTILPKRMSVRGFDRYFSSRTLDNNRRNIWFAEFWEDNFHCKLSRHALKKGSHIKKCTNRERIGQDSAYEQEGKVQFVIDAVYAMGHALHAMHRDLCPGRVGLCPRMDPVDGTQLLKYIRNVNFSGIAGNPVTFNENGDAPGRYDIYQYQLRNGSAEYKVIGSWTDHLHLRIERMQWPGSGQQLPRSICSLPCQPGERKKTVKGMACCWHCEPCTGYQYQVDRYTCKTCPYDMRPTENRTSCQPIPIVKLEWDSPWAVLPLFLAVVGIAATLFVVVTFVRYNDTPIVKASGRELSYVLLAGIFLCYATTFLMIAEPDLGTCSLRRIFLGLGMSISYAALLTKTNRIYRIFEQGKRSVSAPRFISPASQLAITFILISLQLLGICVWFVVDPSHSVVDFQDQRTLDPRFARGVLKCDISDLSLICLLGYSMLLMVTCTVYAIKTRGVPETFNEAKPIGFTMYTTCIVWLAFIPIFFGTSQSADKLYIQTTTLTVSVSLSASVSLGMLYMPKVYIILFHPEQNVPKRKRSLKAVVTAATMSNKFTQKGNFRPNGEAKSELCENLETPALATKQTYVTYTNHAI
Metabotropic glutamate receptor 4 (Rattus norvegicus), sequence (P31423 whole entry): as above
T1 sequence (Q14833 whole entry): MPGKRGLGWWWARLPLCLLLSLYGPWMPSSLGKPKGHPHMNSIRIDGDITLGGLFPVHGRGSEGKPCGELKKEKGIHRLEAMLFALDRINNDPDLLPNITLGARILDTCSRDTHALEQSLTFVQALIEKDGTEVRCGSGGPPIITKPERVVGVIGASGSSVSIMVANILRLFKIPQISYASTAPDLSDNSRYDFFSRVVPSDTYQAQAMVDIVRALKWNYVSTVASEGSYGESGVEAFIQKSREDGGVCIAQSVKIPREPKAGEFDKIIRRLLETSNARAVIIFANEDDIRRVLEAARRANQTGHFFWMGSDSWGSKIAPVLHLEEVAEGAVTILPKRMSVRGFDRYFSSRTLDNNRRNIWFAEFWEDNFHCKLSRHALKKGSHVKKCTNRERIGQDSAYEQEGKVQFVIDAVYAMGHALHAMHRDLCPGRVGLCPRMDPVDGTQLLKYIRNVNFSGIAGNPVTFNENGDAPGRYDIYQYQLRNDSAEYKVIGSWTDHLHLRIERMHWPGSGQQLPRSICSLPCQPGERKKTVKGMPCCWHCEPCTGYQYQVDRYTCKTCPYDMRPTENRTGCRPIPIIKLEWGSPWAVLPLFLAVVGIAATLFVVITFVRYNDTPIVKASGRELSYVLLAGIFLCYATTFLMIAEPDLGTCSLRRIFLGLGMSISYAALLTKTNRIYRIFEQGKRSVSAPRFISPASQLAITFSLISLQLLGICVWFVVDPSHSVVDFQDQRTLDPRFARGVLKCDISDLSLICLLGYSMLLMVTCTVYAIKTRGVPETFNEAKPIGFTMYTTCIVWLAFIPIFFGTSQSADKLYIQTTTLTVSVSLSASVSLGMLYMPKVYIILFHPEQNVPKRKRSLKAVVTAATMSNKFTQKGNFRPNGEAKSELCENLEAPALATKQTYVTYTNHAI
Cytochrome P450 2C9, sequence (P11712 whole entry): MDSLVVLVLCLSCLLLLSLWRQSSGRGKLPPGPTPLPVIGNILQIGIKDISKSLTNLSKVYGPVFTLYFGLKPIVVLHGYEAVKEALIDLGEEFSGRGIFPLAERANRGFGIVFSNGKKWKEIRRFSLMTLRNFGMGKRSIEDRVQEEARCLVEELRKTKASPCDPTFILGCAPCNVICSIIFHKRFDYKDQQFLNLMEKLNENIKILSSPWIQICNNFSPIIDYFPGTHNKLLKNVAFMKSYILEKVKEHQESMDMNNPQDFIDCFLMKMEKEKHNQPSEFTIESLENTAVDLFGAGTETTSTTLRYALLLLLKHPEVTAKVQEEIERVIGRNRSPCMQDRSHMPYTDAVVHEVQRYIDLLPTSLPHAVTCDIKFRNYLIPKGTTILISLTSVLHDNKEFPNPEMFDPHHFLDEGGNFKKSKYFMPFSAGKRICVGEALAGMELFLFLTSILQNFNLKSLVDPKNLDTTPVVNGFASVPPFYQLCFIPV
Cytochrome P450 2D6, sequence (P10635 whole entry): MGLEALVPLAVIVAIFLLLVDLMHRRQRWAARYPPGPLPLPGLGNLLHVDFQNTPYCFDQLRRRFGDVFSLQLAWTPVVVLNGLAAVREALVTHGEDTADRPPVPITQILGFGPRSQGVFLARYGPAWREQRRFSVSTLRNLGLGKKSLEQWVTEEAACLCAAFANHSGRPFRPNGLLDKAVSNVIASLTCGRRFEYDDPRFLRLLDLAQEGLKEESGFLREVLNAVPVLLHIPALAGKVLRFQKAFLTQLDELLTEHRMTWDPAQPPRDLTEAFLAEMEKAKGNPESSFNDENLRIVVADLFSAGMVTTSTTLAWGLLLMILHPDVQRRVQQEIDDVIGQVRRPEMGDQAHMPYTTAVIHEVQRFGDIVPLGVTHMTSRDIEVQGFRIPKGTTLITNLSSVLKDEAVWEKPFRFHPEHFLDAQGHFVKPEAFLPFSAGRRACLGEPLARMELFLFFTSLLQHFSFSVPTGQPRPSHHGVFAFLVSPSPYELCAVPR
Cytochrome P450 3A4, sequence (P08684 whole entry): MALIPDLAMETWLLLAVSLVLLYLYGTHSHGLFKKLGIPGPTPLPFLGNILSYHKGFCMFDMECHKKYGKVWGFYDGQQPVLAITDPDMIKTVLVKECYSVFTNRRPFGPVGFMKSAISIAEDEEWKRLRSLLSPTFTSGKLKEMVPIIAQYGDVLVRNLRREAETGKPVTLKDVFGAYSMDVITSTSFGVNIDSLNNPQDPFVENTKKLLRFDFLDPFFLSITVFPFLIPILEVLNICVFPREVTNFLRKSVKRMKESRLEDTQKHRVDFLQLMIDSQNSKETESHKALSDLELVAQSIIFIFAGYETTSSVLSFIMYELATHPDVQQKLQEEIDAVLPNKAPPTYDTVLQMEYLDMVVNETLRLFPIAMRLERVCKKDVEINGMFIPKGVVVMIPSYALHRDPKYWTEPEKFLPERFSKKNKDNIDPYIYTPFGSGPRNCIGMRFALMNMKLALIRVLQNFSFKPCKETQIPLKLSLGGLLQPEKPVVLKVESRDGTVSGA

Compound | EC50 [1] [nM] | Activity [2] [%] | fold change (FC) [4] | Activity [5] [%] | also measured
O=C(Nc1ccc(N2S(=O)(=O)c3ccccc3S2(=O)=O)cc1)c1nccs1 | 353 | 122 | 4.7 | 127 | EC50 [3]: 201 nM
O=C(Nc1ccc(N2S(=O)(=O)c3ccccc3S2(=O)=O)cc1)c1cccc(F)n1 | 1800 | 76.7 |  |  | 
CC1(C)[C@@H]2C(=O)N(c3ccc(NC(=O)c4ccccn4)cc3Cl)C(=O)[C@@H]21 |  | 100 | 5.5 | 105 | 
O=C(Nc1ccc(N2C(=O)c3cccc(Cl)c3C2=O)c(Cl)c1)c1ccccn1 |  | 130 | 83 | 137 | EC50 [3]: 34.9 nM
O=C(Nc1ccc(N2C(=O)CC3(CCCCC3)C2=O)c(Cl)c1)c1ccccn1 |  |  |  |  | IC50 (Cytochrome P450 2D6): > 30000 nM; IC50 (Cytochrome P450 3A4): > 30000 nM; CLint scaled [6]: 19.4 mL/min/kg; CLint scaled at 1 µM [7]: 66.7 mL/min/kg; Fu (Plasma [8]): 0.62%; Fu (Plasma [9]): 0.5%; Fu (Brain): 1.7%; IC50 (Cytochrome P450 1A2): > 30000 nM; IC50 (Cytochrome P450 2C9): > 30000 nM
CC1(C)CC(=O)N(c2ccc(NC(=O)c3ccccn3)cc2Cl)C1=O | 1400 | 82 |  |  | 
O=C(Nc1ccc(N2S(=O)(=O)c3ccccc3S2(=O)=O)cc1)c1ccncn1 | 179 | 100 | 3.3 | 103 | EC50 [3]: 242 nM
O=C(Nc1ccc(N2C(=O)[C@@H]3[C@H](C2=O)[C@@H]2CC[C@H]3O2)c(Cl)c1)c1ccccn1 | 1300 | 90 |  |  | 
O=S1(=O)c2ccccc2S(=O)(=O)N1c1ccc(NC2(c3ccccn3)CC2)cc1 | 6400 | 62.7 |  |  | 
O=C(Nc1ccc(N2S(=O)(=O)c3ccccc3S2(=O)=O)cc1)c1ccccc1 | 402 | 65 |  |  | 
COc1cccc(C(=O)Nc2ccc(N3S(=O)(=O)c4ccccc4S3(=O)=O)cc2)n1 |  | 22 |  |  | EC50 ([1]; cho): Not Active
Cl.O=C(Nc1ccc(N2C(=O)CC3(CCCCC3)C2=O)c(Cl)c1)c1ccccn1 |  |  |  |  | t1/2 (Rattus norvegicus [10]): 1.56 h; Vdss (Rattus norvegicus [11]): 5.5 L/kg; AUC (Rattus norvegicus [12]): 346 ng·h/mL; AUC (Rattus norvegicus [13]): 813 ng·h/mL; Cmax (Rattus norvegicus [14]): 18.3 ng/mL; F (Rattus norvegicus [15]): 24.6%
O=S1(=O)c2ccccc2S(=O)(=O)N1c1ccc(NCc2ccccn2)cc1 | 1800 | 110 |  |  | 
O=C(Nc1ccc(N2S(=O)(=O)c3ccccc3S2(=O)=O)cc1)c1cscn1 | 104 | 123 | 7.3 | 115 | EC50 [3]: 105 nM
O=C(Nc1ccc(N2S(=O)(=O)c3ccccc3S2(=O)=O)cc1)c1cccnc1 |  | 27.7 |  |  | EC50 ([1]; cho): Not Active
